Experimental data reported in ChEMBL document CHEMBL4689842, “EUbOPEN Chemogenomics Library wave 1” (2021).

Tested on: U2OS
Assay: Multiplex assay against U2OS
Type: toxicity, cell-based
Details: human
In short: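 Live cells were stained at seeding with Hoechst33342, BioTracker Green Microtubule Cytoskeleton Dye, MitoTracker Red and Annexin V Alexa Fluor 680, then imaged on a CQ1 microscope at 37°C and 5% CO2 after compound addition. CellPathfinder machine-learning gating split cells into Hoechst high-intensity objects or normal cells. Normal cells were split into healthy, pyknosed or fragmented nuclei, and pyknosed cells into mitotic or apoptotic. Tubulin, mitochondrial-mass and membrane-permeability phenotypes are per cents of healthy-nucleus cells.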

[1] = 12 h, 1 µM, compound concentration 1 uM, replicate 1
[2] = 12 h, 1 µM, compound concentration 1 uM, replicate 2
[3] = 12 h, 10 µM, compound concentration 10 uM, replicate 1
[4] = 12 h, 10 µM, compound concentration 10 uM, replicate 2
[5] = 24 h, 1 µM, compound concentration 1 uM, replicate 1
[6] = 24 h, 1 µM, compound concentration 1 uM, replicate 2
[7] = 24 h, 10 µM, compound concentration 10 uM, replicate 1
[8] = 24 h, 10 µM, compound concentration 10 uM, replicate 2
[9] = 48 h, 1 µM, compound concentration 1 uM, replicate 1
[10] = 48 h, 1 µM, compound concentration 1 uM, replicate 2
[11] = 48 h, 10 µM, compound concentration 10 uM, replicate 1
[12] = 48 h, 10 µM, compound concentration 10 uM, replicate 2

CC(C)Oc1ccccc1C(=O)Nc1ccccc1C(=O)Nc1cccc(S(=O)(=O)C(F)(F)F)c1
Population Apoptotic (%) [1]: 47% | Population Fragmented Nuclei (%) [1]: 14% | Population Healthy Nuclei (%) [1]: 67% | Population Hoechst High Intensity Objects (%) [1]: 11% | Population Membrane Permeable-Phenotype (%) [1]: 4% | Population Mitochondria Different-Phenotype (%) [1]: 61% | Population Mitotic Cells (%) [1]: 52% | Population Normal (%) [1]: 88% | Population Pyknosed Nuclei (%) [1]: 18% | Population Tubulin-Different-Phenotype (%) [1]: 55% | Total Cell Count [1]: 120 | Population Apoptotic (%) [2]: 33% | Population Fragmented Nuclei (%) [2]: 20% | Population Healthy Nuclei (%) [2]: 74% | Population Hoechst High Intensity Objects (%) [2]: 5% | Population Membrane Permeable-Phenotype (%) [2]: 10% | Population Mitochondria Different-Phenotype (%) [2]: 45% | Population Mitotic Cells (%) [2]: 66% | Population Normal (%) [2]: 94% | Population Pyknosed Nuclei (%) [2]: 6% | Population Tubulin-Different-Phenotype (%) [2]: 37% | Total Cell Count [2]: 62 | Population Apoptotic (%) [3]: 68% | Population Fragmented Nuclei (%) [3]: 14% | Population Healthy Nuclei (%) [3]: 61% | Population Hoechst High Intensity Objects (%) [3]: 8% | Population Membrane Permeable-Phenotype (%) [3]: 95% | Population Mitochondria Different-Phenotype (%) [3]: 61% | Population Mitotic Cells (%) [3]: 32% | Population Normal (%) [3]: 91% | Population Pyknosed Nuclei (%) [3]: 24% | Total Cell Count [3]: 142 | Population Apoptotic (%) [4]: 90% | Population Fragmented Nuclei (%) [4]: 17% | Population Healthy Nuclei (%) [4]: 71% | Population Hoechst High Intensity Objects (%) [4]: 4% | Population Membrane Permeable-Phenotype (%) [4]: 97% | Population Mitochondria Different-Phenotype (%) [4]: 92% | Population Mitotic Cells (%) [4]: 10% | Population Normal (%) [4]: 96% | Population Pyknosed Nuclei (%) [4]: 10% | Population Tubulin-Different-Phenotype (%) [4]: 100% | Total Cell Count [4]: 53 | Population Apoptotic (%) [5]: 55% | Population Fragmented Nuclei (%) [5]: 15% | Population Healthy Nuclei (%) [5]: 71% | Population Hoechst High Intensity Objects (%) [5]: 8% | Population Membrane Permeable-Phenotype (%) [5]: 2% | Population Mitochondria Different-Phenotype (%) [5]: 48% | Population Mitotic Cells (%) [5]: 44% | Population Normal (%) [5]: 91% | Population Pyknosed Nuclei (%) [5]: 13% | Population Tubulin-Different-Phenotype (%) [5]: 48% | Total Cell Count [5]: 109 | Population Apoptotic (%) [6]: 33% | Population Fragmented Nuclei (%) [6]: 21% | Population Healthy Nuclei (%) [6]: 66% | Population Hoechst High Intensity Objects (%) [6]: 7% | Population Membrane Permeable-Phenotype (%) [6]: 11% | Population Mitochondria Different-Phenotype (%) [6]: 58% | Population Mitotic Cells (%) [6]: 66% | Population Normal (%) [6]: 92% | Population Pyknosed Nuclei (%) [6]: 11% | Population Tubulin-Different-Phenotype (%) [6]: 35% | Total Cell Count [6]: 57 | Population Apoptotic (%) [7]: 74% | Population Fragmented Nuclei (%) [7]: 23% | Population Healthy Nuclei (%) [7]: 48% | Population Hoechst High Intensity Objects (%) [7]: 6% | Population Membrane Permeable-Phenotype (%) [7]: 92% | Population Mitochondria Different-Phenotype (%) [7]: 74% | Population Mitotic Cells (%) [7]: 25% | Population Normal (%) [7]: 93% | Population Pyknosed Nuclei (%) [7]: 27% | Population Tubulin-Different-Phenotype (%) [7]: 100% | Total Cell Count [7]: 148 | Population Apoptotic (%) [8]: 100% | Population Fragmented Nuclei (%) [8]: 17% | Population Healthy Nuclei (%) [8]: 56% | Population Hoechst High Intensity Objects (%) [8]: 11% | Population Membrane Permeable-Phenotype (%) [8]: 91% | Population Mitochondria Different-Phenotype (%) [8]: 94% | Population Mitotic Cells (%) [8]: 0% | Population Normal (%) [8]: 88% | Population Tubulin-Different-Phenotype (%) [8]: 98% | Total Cell Count [8]: 55 | Population Apoptotic (%) [9]: 81% | Population Fragmented Nuclei (%) [9]: 10% | Population Healthy Nuclei (%) [9]: 74% | Population Hoechst High Intensity Objects (%) [9]: 3% | Population Membrane Permeable-Phenotype (%) [9]: 4% | Population Mitochondria Different-Phenotype (%) [9]: 31% | Population Mitotic Cells (%) [9]: 18% | Population Normal (%) [9]: 96% | Population Pyknosed Nuclei (%) [9]: 14% | Population Tubulin-Different-Phenotype (%) [9]: 25% | Total Cell Count [9]: 109 | Population Apoptotic (%) [10]: 66% | Population Fragmented Nuclei (%) [10]: 22% | Population Healthy Nuclei (%) [10]: 72% | Population Hoechst High Intensity Objects (%) [10]: 7% | Population Membrane Permeable-Phenotype (%) [10]: 18% | Population Mitochondria Different-Phenotype (%) [10]: 48% | Population Mitotic Cells (%) [10]: 33% | Population Normal (%) [10]: 92% | Population Pyknosed Nuclei (%) [10]: 5% | Population Tubulin-Different-Phenotype (%) [10]: 41% | Total Cell Count [10]: 56 | Population Apoptotic (%) [11]: 77% | Population Fragmented Nuclei (%) [11]: 64% | Population Healthy Nuclei (%) [11]: 19% | Population Hoechst High Intensity Objects (%) [11]: 7% | Population Membrane Permeable-Phenotype (%) [11]: 36% | Population Mitochondria Different-Phenotype (%) [11]: 84% | Population Mitotic Cells (%) [11]: 22% | Population Normal (%) [11]: 93% | Population Pyknosed Nuclei (%) [11]: 15% | Population Tubulin-Different-Phenotype (%) [11]: 93% | Total Cell Count [11]: 190 | Population Apoptotic (%) [12]: 64% | Population Fragmented Nuclei (%) [12]: 43% | Population Healthy Nuclei (%) [12]: 38% | Population Hoechst High Intensity Objects (%) [12]: 9% | Population Membrane Permeable-Phenotype (%) [12]: 62% | Population Mitochondria Different-Phenotype (%) [12]: 75% | Population Mitotic Cells (%) [12]: 36% | Population Normal (%) [12]: 90% | Population Pyknosed Nuclei (%) [12]: 17% | Population Tubulin-Different-Phenotype (%) [12]: 98% | Total Cell Count [12]: 64
